Source: ChEMBL document CHEMBL1130393, “Antitumor agents. 178. Synthesis and biological evaluation of substituted 2-aryl-1,8-naphthyridin-4(1H)-ones as antitumor agents that inhibit tubulin polymerization” (J Med Chem, 1997)

Experiments:
[1] = test system: Panel breast (Carcinoma cell lines); assay: log molar concentration required to cause total growth inhibition of breast tumor cell lines; type: functional; settings: Homo sapiens, read-out: Log TGI (converted)
Outline: (§1)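 TGI from the NCI 60 human tumor cell line in vitro screen: log of the molar drug concentration causing total growth inhibition, reported for the named cell panel.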

[2] = test system: Panel CNS (Carcinoma cell lines); assay: log molar concentration required to cause total growth inhibition of CNS cancer tumor cell lines; type: functional; settings: Homo sapiens, read-out: Log TGI (converted); outline: as §1
[3] = test system: Panel colon (Carcinoma cell lines); assay: log molar concentration required to cause total growth inhibition of colon tumor cell lines; type: functional; settings: Homo sapiens, read-out: Log TGI (converted); outline: as §1
[4] = test system: HL-60; assay: In vitro antitumor activity against HL-60(TB) tumor cell lines; type: functional; settings: Homo sapiens
[5] = test system: Tumor Cell line; assay: In vitro antitumor activity against NCI 's human tumor cell lines; type: functional; settings: read-out: Average log GI50 (converted)
Outline: (§2)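 NCI in vitro screen of 60 human tumor cell lines. […] The value is calculated from all cell lines tested.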

[6] = test system: Leukemic tumor cell line; assay: (§3) log molar concentration required to cause total growth inhibition of leukemic tumor cell lines; type: functional; settings: Homo sapiens, read-out: Log TGI (converted); outline: as §1
[7] = test system: MDA-N; assay: In vitro antitumor activity against MDA-N tumor cell lines; type: functional; settings: Homo sapiens
[8] = test system: Melanoma tumor cell line; assay: log molar concentration required to cause total growth inhibition of melanomic tumor cell lines; type: functional; settings: Homo sapiens, read-out: Log TGI (converted); outline: as §1
[9] = test system: NCI-H460; assay: In vitro antitumor activity against NCI-H460 tumor cell lines; type: functional; settings: Homo sapiens
[10] = test system: OVCAR-3; assay: In vitro antitumor activity against OVCAR-3 tumor cell lines; type: functional; settings: Homo sapiens
[11] = test system: NSCLC; assay: log molar concentration required to cause total growth inhibition of non-small cell lung tumor cell lines; type: functional; settings: Homo sapiens, read-out: Log TGI (converted); outline: as §1
[12] = test system: PC-3; assay: In vitro antitumor activity against PC-3 tumor cell lines; type: functional; settings: Homo sapiens
[13] = test system: Panel prostate (Carcinoma cell lines); assay: log molar concentration required to cause total growth inhibition of prostate tumor cell lines; type: functional; settings: Homo sapiens, read-out: Log TGI (converted); outline: as §1
[14] = test system: Panel renal (Carcinoma cell lines); assay: log molar concentration required to cause total growth inhibition of renal tumor cell lines; type: functional; settings: Homo sapiens, read-out: Log TGI (converted); outline: as §1
[15] = test system: SF-295; assay: In vitro antitumor activity against SF-295 tumor cell lines; type: functional; settings: Homo sapiens
[16] = test system: SK-MEL-5; assay: In vitro antitumor activity against SK-MEL-5 tumor cell lines; type: functional; settings: Homo sapiens
[17] = test system: U-251; assay: In vitro antitumor activity against U-251 tumor cell lines; type: functional; settings: Homo sapiens
[18] = target: Tubulin (Bos taurus, UniProt Q6B856+Q862L2+Q862F3); assay: Inhibition of tubulin polymerization; type: functional
[19] = target: Tubulin (Bos taurus) (UniProt Q6B856+Q862L2+Q862F3); assay: Inhibition of radiolabeled colchicine binding to tubulin; type: protein assay; parameters: concentration or dose not given beside the values; settings: concentration not given here
Outline: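 Measured by DEAE-cellulose filter binding. The 0.1 mL mixture held bovine brain tubulin 1.0 µM, 1.0 M monosodium glutamate (pH 6.6), 1 mM MgCl2, 0.1 mM GTP, 5.0 µM [3H]colchicine, 5% DMSO and inhibitor at 5.0 µM. It was incubated 20 min at 37 °C, filtered through two DEAE-cellulose papers, washed with water and counted by liquid scintillation.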

[20] = test system: HCT-116; assay: In vitro antitumor activity against HCT116 tumor cell lines; type: functional; settings: Homo sapiens
[21] = test system: MDA-MB-435; assay: In vitro antitumor activity against MDA-MB-435 NCI 's human tumor cell lines; type: functional
[22] = test system: CAKI-1; assay: In vitro antitumor activity against CAKI-1 tumor cell lines; type: functional; settings: Homo sapiens
[23] = test system: Tumor Cell line; assay: log molar concentration required to cause total growth inhibition of NCI 's human tumor cell lines; type: functional; settings: read-out: Log TGI (converted)
Outline: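 NCI 60 human tumor cell line in vitro screen. TGI is the log molar concentration giving total growth inhibition, calculated from all cell lines tested.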

[24] = test system: Panel ovarian (Carcinoma cell lines); assay: log molar concentration required to cause total growth inhibition of ovarian tumor cell lines; type: functional; settings: Homo sapiens, read-out: Log TGI (converted); outline: as §1
[25] = test system: Panel CNS (Carcinoma cell lines); assay: log molar concentration required to cause total growth inhibition of CNS cancer cell lines; type: functional; settings: Homo sapiens, read-out: Log TGI (converted); outline: as §1
[26] = test system: CAKI-1; assay: in vitro antitumor activity against CAKI-1 tumor cell lines; type: functional; settings: Homo sapiens
[27] = test system: HCT-116; assay: in vitro antitumor activity against HCT116 tumor cell lines; type: functional; settings: Homo sapiens
[28] = test system: HL-60; assay: in vitro antitumor activity against HL-60(TB) tumor cell lines; type: functional; settings: Homo sapiens
[29] = test system: Tumor Cell line; assay: in vitro antitumor activity against NCI 's human tumor cell lines; type: functional; settings: read-out: Average log GI50 (converted); outline: as §2
[30] = test system: MDA-MB-435; assay: in vitro antitumor activity against MAD-MB-435NCI 's human tumor cell lines; type: functional
[31] = test system: MDA-N; assay: in vitro antitumor activity against MDA-N tumor cell lines; type: functional; settings: Homo sapiens
[32] = test system: NCI-H460; assay: in vitro antitumor activity against NCI-H460 tumor cell lines; type: functional; settings: Homo sapiens
[33] = test system: OVCAR-3; assay: in vitro antitumor activity against OVCAR-3 tumor cell lines; type: functional; settings: Homo sapiens
[34] = test system: PC-3; assay: in vitro antitumor activity against PC-3 tumor cell lines; type: functional; settings: Homo sapiens
[35] = test system: SF-295; assay: in vitro antitumor activity against SF-295 tumor cell lines; type: functional; settings: Homo sapiens
[36] = test system: SK-MEL-5; assay: in vitro antitumor activity against SK-MEL-5 tumor cell lines; type: functional; settings: Homo sapiens
[37] = test system: U-251; assay: in vitro antitumor activity against U-251 tumor cell lines; type: functional; settings: Homo sapiens
[38] = test system: leukaemia cell line; assay: as §3; type: functional; settings: Homo sapiens, read-out: Log TGI (converted); outline: as §1
[39] = test system: Melanoma tumor cell line; assay: log molar concentration required to cause total growth inhibition of melanomicell lines; type: functional; settings: Homo sapiens, read-out: Log TGI (converted); outline: as §1

| Structure (SMILES) | TGI [1] | TGI [3] | GI50 [4] | GI50 [5] | GI50 [7] | GI50 [9] | GI50 [10] | TGI [11] | GI50 [12] | TGI [13] | TGI [14] | GI50 [15] | GI50 [16] | GI50 [17] | IC50 [18] | inhibition [19] | GI50 [20] | GI50 [21] | GI50 [22] | TGI [23] | further results |
| --- | --- | --- | --- | --- | --- | --- | --- | --- | --- | --- | --- | --- | --- | --- | --- | --- | --- | --- | --- | --- | --- |
| Cc1cnc2[nH]c(-c3cccc(F)c3)cc(=O)c2c1 | 537 nM | 324 nM | 20.4 nM | 50.1 nM | 11.8 nM | 38.9 nM | 13.5 nM | 16200 nM | 34.7 nM | 692 nM | 55000 nM | 27.5 nM | 28.2 nM | 40.7 nM | 630 nM | 43% | 24 nM | < 10 nM | 28.2 nM | 5130 nM | TGI [2]: 3090 nM; TGI [6]: 2690 nM; TGI [8]: 32400 nM; TGI [24]: 26900 nM |
| Cc1ccnc2nc(-c3cccc(Cl)c3)cc(O)c12 | 813 nM | 12000 nM | < 10 nM | 158 nM | 11.8 nM | 38.9 nM | 31.6 nM | 100000 nM | 15.5 nM | 2340 nM | 69200 nM | 40.7 nM | 41.7 nM | 52.5 nM | 1000 nM | 32% | 15.8 nM | < 10 nM | 33.1 nM | 25700 nM | TGI [2]: 18200 nM; TGI [6]: 100000 nM; TGI [8]: 70800 nM; TGI [24]: 27500 nM |
| Cc1cc(C)c2c(O)cc(-c3cccc(Cl)c3)nc2n1 | 1230 nM | 28800 nM | 74.1 nM | 347 nM | 19.1 nM | 224 nM | 170 nM | > 100000 nM | 27.5 nM | 3090 nM | 58900 nM | 47.9 nM | 117 nM | 295 nM | 770 nM | 22% | 170 nM | 13.2 nM | 204 nM | 26300 nM | TGI [25]: 5010 nM; TGI [6]: 81300 nM; TGI [8]: 72400 nM; TGI [24]: 30200 nM |
| Cc1ccc2c(O)cc(-c3cccc(Cl)c3)nc2n1 | 3800 nM | 3090 nM | 28.8 nM | 170 nM | > 100000 nM | 41.7 nM | < 10 nM | 24500 nM | > 100000 nM | > 100000 nM | > 100000 nM | 22.9 nM | 31.6 nM | 64.6 nM | 890 nM | 38% | 25.7 nM | < 10 nM | 41.7 nM | 21400 nM | TGI [25]: 1950 nM; TGI [6]: > 100000 nM; TGI [8]: 69200 nM; TGI [24]: 10500 nM |
| Cc1cccc(-c2cc(O)c3cccnc3n2)c1 | – | – | – | – | – | – | – | – | – | – | – | – | – | – | 3300 nM | – | – | – | – | – | GI50 [26]: 37.1 nM; GI50 [27]: 22.4 nM; GI50 [28]: 19.1 nM; GI50 [29]: 95.5 nM; GI50 [30]: < 10 nM; GI50 [31]: < 10 nM; GI50 [32]: 25.7 nM; GI50 [33]: 41.7 nM; GI50 [34]: 42.7 nM; GI50 [35]: 37.1 nM; GI50 [36]: 25.7 nM; GI50 [37]: 44.7 nM |
| Cc1cnc2[nH]c(-c3cccc(Cl)c3)cc(=O)c2c1 | 12900 nM | 9550 nM | 30.9 nM | 269 nM | > 100000 nM | 50.1 nM | 22.4 nM | 44700 nM | > 100000 nM | > 100000 nM | 87100 nM | 25.1 nM | 70.8 nM | 69.2 nM | 720 nM | 33% | 30.2 nM | < 10 nM | 42.7 nM | 30900 nM | TGI [25]: 1910 nM; TGI [38]: 72400 nM; TGI [39]: 47900 nM; TGI [24]: 15800 nM |
| Cc1cc(C)c2c(O)cc(-c3cccc(F)c3)nc2n1 | 1000 nM | 1170 nM | 37.1 nM | 85.1 nM | 12.9 nM | 53.7 nM | 18.2 nM | 2510 nM | 61.7 nM | 49000 nM | 49000 nM | 33.1 nM | 37.1 nM | 64.6 nM | 740 nM | 29% | < 10 nM | < 10 nM | 35.5 nM | 5620 nM | TGI [25]: 9770 nM; TGI [6]: 2450 nM; TGI [8]: 13800 nM; TGI [24]: 5500 nM |
| Cc1ccc2c(=O)cc(-c3cccc(F)c3)[nH]c2n1 | 575 nM | 550 nM | 22.4 nM | 42.7 nM | 14.4 nM | 33.1 nM | 19.5 nM | 5750 nM | 34.7 nM | 1580 nM | 64600 nM | 28.8 nM | 22.4 nM | 38 nM | 530 nM | 41% | 28.2 nM | 12.3 nM | 45.7 nM | 4680 nM | TGI [25]: 2240 nM; TGI [6]: 2750 nM; TGI [8]: 24000 nM; TGI [24]: 10200 nM |
